# Rows were chosen to be rich in hits. Some 2.3% of all compounds tested hit in one or more screens of this group.
# ABHD4 inh = inhibitors of mouse ABHD4; Q8VD66; purified mABHD4, FP-Rh probe fluorescence polarization; inhibition, % at 8.92 µM; 370,000 tested, 0.54% active; AID 720543;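 active = inhibition exceeding the mean over every tested compound plus 3 SD, cut at about 30% in these data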;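 also: 0% = plate median of compound wells and 100% = S159A mutant with DMSO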
#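 System: mouse ABHD4 enzyme, wild type / Medium: HEPES pH 7.0, NaCl, Pluronic buffer / Reagent: FP-Rh activity-based fluorescent probe / Control set: S159A mutant high control, sample median low control / Detection: fluorescence polarization with parallel and perpendicular emission, 525/598 nm / Schedule: 45 min + 60 min at 25 °C / Compound dosing: 8.92 µM, single dose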
# TCR CD3 inh = blocks the human TCR-CD3 interaction; TAMRA-labeled TCR probe fluorescence, biochemical; inhibition, % at 9.4 µM; 360,000 tested, 0.37% active; AID 651800; in the data active = inhibition above about 19%;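 also: recombinant mutant TCR 2C K166C tagged with TAMRA read by polarization; 0% = receptor in buffer alone and 100% = receptor with positive control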
# HTRA1 inh = HTRA1 (human) protease inhibition. 340,000 tested, 0.5% active. inhibition, % at 5.96 µM. Q92743. recombinant HTRA1, FP-rhodamine activity-based probe, fluorescence polarization; in the data active = inhibition above about 36%;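 also: 0% = enzyme with DMSO and 100% = wells lacking enzyme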
# Target sequence (Q92743 whole entry, looked up): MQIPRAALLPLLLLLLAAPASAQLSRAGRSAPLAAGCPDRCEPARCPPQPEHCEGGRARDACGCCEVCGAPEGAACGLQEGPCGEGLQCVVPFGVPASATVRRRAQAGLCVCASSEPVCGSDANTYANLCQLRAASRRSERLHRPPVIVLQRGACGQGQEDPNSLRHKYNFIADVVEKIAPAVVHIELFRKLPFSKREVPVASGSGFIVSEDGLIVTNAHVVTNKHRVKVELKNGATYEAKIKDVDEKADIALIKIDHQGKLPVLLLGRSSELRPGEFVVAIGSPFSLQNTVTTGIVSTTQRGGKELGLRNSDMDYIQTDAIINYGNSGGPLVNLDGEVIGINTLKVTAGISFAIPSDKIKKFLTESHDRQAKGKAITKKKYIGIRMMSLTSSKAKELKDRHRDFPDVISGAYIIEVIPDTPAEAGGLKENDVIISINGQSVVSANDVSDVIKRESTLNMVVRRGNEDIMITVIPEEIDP
# pPAFAH FP inh = pPAFAH (human) enzyme inhibition. Q13093. recombinant pPAFAH, FP-rhodamine probe fluorescence polarization. inhibition, % at 3.39 µM. 330,000 tested, 1.5% active. AID 463082;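 active = inhibition above the mean inhibition across the screen plus 3 SD, cut at about 25% in these data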;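 also: inhibitors block binding of the rhodamine activity-based probe so polarization drops; 0% = enzyme with DMSO and 100% = wells lacking pPAFAH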
# SIAE primary = blocks human sialic acid acetylesterase | inhibition, % at 9.66 µM | 370,000 tested, 0.69% active | Q9HAT2 | SIAE FP-Rh probe binding, fluorescence polarization;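 active = inhibition above a cutoff: mean of compounds within the control limits plus 3 SD of those, cut at about 17% in these data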;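 also: 0% = plate median of compound wells and 100% = probe without SIAE protein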
# The depositor's hits bear a star; . = no result given.
SMILES,ABHD4 inh,TCR CD3 inh,HTRA1 inh,pPAFAH FP inh,SIAE primary
Cc1cccc(N2CCN(C(=O)c3cc4n(n3)C(C(F)(F)F)CC(c3ccco3)N4)CC2)c1C (stereo not drawn),-7.1,-1.8,-32.4,34.1*,-6.2
S=C(NCc1ccc(Cl)cc1Cl)Nc1ccccc1,-11.1,-5.7,-24.9,33.2*,3.2
CC(C)[C@H](NC(=O)c1ccccc1)C(=O)OCC(=O)Nc1ccc(S(=O)(=O)N2CCOCC2)cc1,-0.9,-0.8,24.1,0.6,7.6
CC(=O)NC(=S)Nc1ccc(NC(=S)NC(=O)c2cccs2)cc1,1.6,7.6,1.0,-2.0,-1.0
CCOc1cc(CNc2ccc(N(C)C)cc2)cc(Br)c1OCC(=O)NC(C)(C)C,-0.6,-5.3,0.1,34.3*,-0.8
O=C(NCCN1CCOCC1)c1cccc(S(=O)(=O)Nc2ccc(Br)cc2)c1,-5.8,0.0,-5.6,33.7*,-2.5
CC1CCC(=NNC(=O)c2ccccc2-n2cccc2)CC1 (stereo not drawn),-9.6,1.1,2.7,6.0,-0.2
N#C/C(=C\c1coc2ccc(O)cc2c1=O)C(=O)Nc1nc2ccccc2s1,4.1,-17.6,-10.5,33.1*,-8.4
COc1ccc(-n2c(COc3cccc(C)c3)nnc2SCC(=O)O)cc1,-2.9,-5.1,0.5,4.3,2.1
O=C(NCc1ccccc1)C1c2ccccc2OCC(=O)N1CCc1c[nH]c2ccccc12 (stereo not drawn),5.0,12.2,.,.,1.3
CC/C=C\C/C=C\C/C=C\CCCCCCCC(=O)O,12.4,4.2,-21.2,23.6,-2.3
CC1=C(C(=O)N(C(C)C)C(C)C)CC(CC(=O)NCCCCc2ccccc2)C(=O)N1Cc1ccc(C(C)(C)C)cc1 (stereo not drawn),-0.1,-1.1,.,.,-8.9
c1ccc(CSc2nnc3c(n2)OC(c2ccco2)Nc2ccccc2-3)cc1 (stereo not drawn),.,.,-3.7,26.4*,.
COc1ccc(NC(=O)C/C(C)=N/NC(=O)c2cnccn2)cc1,4.1,2.3,3.7,2.6,2.4
CN(C)C=NC(=O)c1[nH]c2ccc(Cl)cc2c1-c1ccccc1,-6.6,-7.4,-44.5,28.7*,0.2
COc1ccc(NS(=O)(=O)c2cccc(C(=O)NCc3ccccc3CN3CCCC3)c2)cc1,-0.5,-4.1,3.7,26.7*,5.1
CC(C)CC(=O)O/N=C1\C(=O)N(Cc2ccc(Cl)cc2)c2ccc([N+](=O)[O-])cc21,.,.,.,35.4*,.
COc1ccc(C(=O)NCc2ccc3c(c2)cc(C)n3C)cc1OC,16.7,8.3,12.2,10.8,-1.6
COC(=O)c1ccccc1NC(=S)NC(=O)COc1ccccc1,3.5,1.0,-16.9,4.5,-1.3
CCN(CC)c1ccc(/C=C/c2cc(-c3ccccc3)c3ccccc3n2)cc1,-109.9,-4.0,25.1,24.9*,-1.9
COc1cc(CNCCO)cc(Br)c1OCc1ccccc1Cl,9.9,1.8,4.2,12.3,-3.5
O=C1NC[C@@H](CCCCN2C[C@H](Cc3ccc(O)cc3)N(CCc3ccccc3)C(=O)C2=O)N(CCC2CCCCC2)C1=O,-1.0,3.7,.,.,7.6
COC(=O)[C@@]12CCCCC3=C1N(CCC3)C(=O)[C@H]2CC(=O)NCc1cccs1,0.2,.,.,.,-14.4
O=C(N/N=C/c1ccc(-c2ccccc2[N+](=O)[O-])o1)c1cncc(Br)c1,1.1,4.5,8.5,7.6,-0.5
CCC(C)c1ccccc1NC(=O)COC(=O)c1ccc(N2CCCC2)c([N+](=O)[O-])c1 (stereo not drawn),5.9,-3.4,-4.1,30.1*,-6.6
SMILES,ABHD4 inh,TCR CD3 inh,HTRA1 inh,pPAFAH FP inh,SIAE primary
CCc1n[nH]c(=S)n1/N=C/c1ccc(N(C)c2ccccc2)cc1,5.5,4.7,-2.8,25.6*,-1.0
C[C@@H](c1ccccc1)N1C[C@@H](COCc2ccccc2)Oc2cc(N3CC[C@H](N(C)C)C3)ccc2S1(=O)=O,11.7,1.9,.,.,5.4
COC(=O)[C@H](Cc1ccccc1)NC(=O)[C@H]1O[C@@H](n2cnc3c(=O)[nH]c(N)nc32)[C@H](O)[C@@H]1O,1.1,2.6,.,.,-0.8
C[C@@H]1NC(=O)[C@H]2C[C@@]3(c4ccccc4)c4ccccc4N[C@H]3N2C1=O,-0.5,.,.,.,3.1
O=S(=O)(Nc1cccc(-c2ccc(N3CCCCCC3)nn2)c1)c1ccccc1Cl,-62.7,-0.6,-36.9,29.3*,2.9
O=C1N[C@@H](Cc2c[nH]c3ccccc23)COC(=O)[C@@H](Cc2ccc(F)cc2)C/C=C\C[C@H]1CC(=O)N(CCO)Cc1ccccc1,-11.3,-3.3,-25.9,28.5*,4.7
O=S(=O)(Nc1ccc(O)c2ccccc12)c1cccs1,46.4*,3.7,24.4,20.5,5.1
Cc1cccc(-n2nc3c(c2NC(=O)c2ccco2)CSC3)c1C,-15.5,-5.2,-26.1,30.9*,-7.5
Cc1ccc(NS(=O)(=O)c2cccc(C(=O)N/N=C/c3ccc4c(c3)OCCO4)c2)c(C)c1,-86.3,8.9,-68.5,31.9*,-34.1
CCOC(=O)N1CCN(C(=O)C[C@H]2C(=O)N(CCCOC)C3=CCCCC[C@]32C(=O)OC)CC1,7.6,.,.,.,14.7
Cc1ccc(C=Nc2cccnc2N)cc1,.,.,24.0,7.2,.
O=c1c(O)c(-c2ccc(O)cc2)oc2cc(O)cc(O)c12,10.4,-6.2,1.8,20.5,20.6*
O=C(Nc1cccs1)Nc1ccc(Br)cc1F,6.0,5.6,-11.7,11.7,20.1*
C/C(=N\Nc1nc2ccccc2c(=O)n1O)c1ccco1,11.3,20.1*,16.7,9.1,3.4
CC(=O)OCC(=O)NCC1CCN(C(=O)C(=O)c2cc3ccccc3o2)CC1,6.8,-5.2,.,.,4.7
C/C(=N\NC(=O)c1cc(-c2ccccc2)nc2ccccc12)c1ccc(Cl)cc1,-24.4,.,.,.,-17.2
COC(=O)[C@]12C[C@H](CC(=O)NCc3ccccc3)C(=O)N(Cc3ccc(Cl)cc3Cl)C1=C[C@H](COCc1ccccc1)O[C@@H]2C,-6.4,.,.,.,-3.7
Oc1ccc(N=Nc2n[nH]c(-c3ccccc3)n2)cc1,-3.0,-6.3,3.9,5.6,-4.1
CCOc1ccccc1N1CCN(C(=O)c2ccc(S(=O)(=O)Nc3ccccc3)cc2)CC1,0.0,7.1,-4.1,27.2*,-2.4
CCCCNC(=O)C(c1ccc(OCC(=O)OC)c(C(=O)OC)c1)N(CCOC)C(=O)CCCCCN1C(=O)NC(c2ccc(-c3ccccc3)cc2)C(C(=O)OCc2ccccc2)=C1C (stereo not drawn),-15.4,4.8,.,49.3*,-11.7
COc1ccc(S[C@]2(C(=O)N3CCN(c4ncccn4)CC3)CC(=O)N(c3ccc(Cl)cc3)[C@@H]2c2ccc(OC)cc2)cc1,4.0,.,.,.,-4.7
N/C(Cc1ccc([N+](=O)[O-])cc1)=N\OC(=O)c1ccc(Br)cc1,5.1,6.0,-6.2,29.7*,-3.6
O=C(Cn1nc(Cc2cccnc2)c2ccccc2c1=O)Nc1ccccc1F,2.8,0.8,-1.0,25.5*,-4.0
NS(=O)(=O)c1ccc(CCNc2ncnc3c2c(-c2ccccc2)cn3-c2ccc(F)cc2)cc1,-29.9,4.8,-33.3,26.8*,-4.3
OCC[C@H]1C[C@H](O)[C@@H](O)[C@]2(OCCc3ccccc32)O1,-8.3,1.4,-2.0,25.6*,-1.1
Cc1ccc(C)n1C(CC(=O)O)c1ccc(C#N)cc1 (stereo not drawn),27.7,-2.0,.,25.4*,-2.2
O=[N+]([O-])c1cc(-c2csc(NCCc3nc4cc(Cl)c(Cl)cc4n3CCCO)n2)ccc1Cl,20.3,0.9,-38.9,30.9*,9.8
COc1ccc(Nc2nc(-c3sc(C)nc3C)cs2)c(OC)c1,12.1,5.1,14.3,26.6*,-3.3
Fc1ccc(N2CCN(C3=Nc4ccccc4Sc4ccccc43)CC2)cc1,1.4,.,.,.,-2.5
